What all share (format): functional
Test [1] relates to Actinomyces viscosus. The experiment in a line: Chlorohexidine coefficient for Actinomyces viscosus M-100. The essentials: (§1)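 Hydroxylapatite-grown plaques were exposed once daily for 2 min to varying concentrations of agent until the organisms were killed. The highest level tested was 0.2% w/v for 5 days. Tests were run in duplicate. PBI is the concentration (mM) × duration (min) × frequency (days) needed for plaque kill. CC is the chlorhexidine PBI divided by the test-agent PBI.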

Test [2] concerns Actinomyces viscosus. The experiment in a line: Plaque bactericidal index against Actinomyces viscosus M-100 measured as chlorohexidine coefficient. The method in brief:
as §1

The test system of test [3] is Streptococcus sobrinus. The experiment in a line: Minimal bactericidal concentration against Streptococcus sobrinus 6715-13. The method in brief: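 Plaques were grown on standardized ceramic hydroxylapatite plates and immersed once in agent for 30 min. They were rinsed with sterile distilled water, moved to fresh broth and incubated anaerobically at 37 °C. Kill meant no further culture acid production, no turbidity change, and no growth when 48-h post-treatment plaque samples were subcultured. Tests were run in duplicate.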

Test [4] relates to Streptococcus sobrinus. The experiment in a line: Plaque bactericidal index against Streptococcus sobrinus 6715-13 measured as chlorohexidine coefficient. The essentials: as §1
Test [5] deals with Streptococcus sobrinus. The experiment in a line: Chlorohexidine coefficient for Streptococcus sobrinus 6715-13. The essentials: as §1
For test [6], the system named is Actinomyces viscosus. The experiment in a line: Chlorohexidine coefficient for Actinomyces viscosus 8A06. The method in brief: as §1
Test [7] concerns Actinomyces viscosus. The experiment in a line: Chlorohexidine coefficient for Actinomyces viscosus M-626. The essentials:
as §1

Test [8] concerns Actinomyces viscosus. The experiment in a line: Chlorohexidine coefficient for Actinomyces viscosus T14V. The method in brief: as §1
In test [9] the test system is Actinomyces viscosus. The experiment in a line: Plaque bactericidal index against Actinomyces viscosus 8A06. The essentials:
as §1

The test system of test [10] is Actinomyces viscosus. The experiment in a line: Plaque bactericidal index against Actinomyces viscosus M-100. The method in brief: as §1
Test [11] deals with Actinomyces viscosus. The experiment in a line: Plaque bactericidal index against Actinomyces viscosus 626. The method in brief: as §1
Test [12] has as its system Actinomyces naeslundii. The experiment in a line: Chlorohexidine coefficient for Actinomyces naeslundii 631. The method in brief:
as §1

Test [13] relates to Actinomyces naeslundii. The experiment in a line: Chlorohexidine coefficient for Actinomyces naeslundii B74. The essentials: as §1
Test [14] deals with Actinomyces naeslundii. The experiment in a line: Chlorohexidine coefficient for Actinomyces naeslundii N/3. The method in brief: as §1
Test [15] deals with Actinomyces naeslundii. The experiment in a line: Chlorohexidine coefficient for Actinomyces naeslundii N/9. The essentials:
as §1

In test [16] the test system is Actinomyces naeslundii. The experiment in a line: Plaque bactericidal index against Actinomyces naeslundii 631. The essentials: as §1
For test [17], the system named is Actinomyces naeslundii. The experiment in a line: Plaque bactericidal index against Actinomyces naeslundii N/9. The method in brief: as §1
Test [18] concerns Actinomyces naeslundii. The experiment in a line: Plaque bactericidal index against Actinomyces naeslundii B74. The essentials: as §1
Test [19] relates to Streptococcus sanguinis. The experiment in a line: Chlorohexidine coefficient for Streptococcus sanguis ATCC 10558. The essentials:
as §1

In test [20] the test system is Streptococcus mitis. The experiment in a line: Chlorohexidine coefficient for Streptococcus mitis 176-A1. The essentials:
as §1

The test system of test [21] is Streptococcus mitis. The experiment in a line: Chlorohexidine coefficient for Streptococcus mitis 90557. The method in brief: as §1
In test [22] the test system is Streptococcus mitis. The experiment in a line: Plaque bactericidal index against Streptococcus mitis 176-A1. The method in brief: as §1
For test [23], the system named is Streptococcus mitis. The experiment in a line: Plaque bactericidal index against Streptococcus mitis 90557. The method in brief:
as §1

Test [24] relates to Streptococcus sanguinis. The experiment in a line: Chlorohexidine coefficient for Streptococcus sanguis H7P. The method in brief: (§2)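 Plaques were grown on standardized ceramic hydroxylapatite plates and treated once daily for 2 min with varying concentrations until kill. They were then rinsed in sterile water and incubated in fresh broth at 37 °C anaerobically. Kill meant no acid production, no turbidity change, and no regrowth of 48-h post-treatment subcultures. Tests were run in duplicate. PBI = concn (mM) × min × days to kill; CC = chlorhexidine PBI ÷ test PBI.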

Test [25] has as its system Streptococcus sanguinis. The experiment in a line: Plaque bactericidal index against Streptococcus sanguis ATCC 10558. The method in brief:
as §1

Test [26] relates to Streptococcus sanguinis. The experiment in a line: Plaque bactericidal index against Streptococcus sanguis H7P. The essentials: as §2
Test [27] deals with Streptococcus sobrinus. The experiment in a line: Chlorohexidine coefficient for Streptococcus sobrinus SL-1. The method in brief: as §1
Test [28] has as its system Streptococcus sobrinus. The experiment in a line: Plaque bactericidal index against Streptococcus sobrinus 6715-13. The method in brief: as §1
Test [29] relates to Streptococcus sobrinus. The experiment in a line: Plaque bactericidal index against Streptococcus sobrinus SL-1. The method in brief: as §1
Test [30] has as its system Streptococcus mutans. The experiment in a line: Chlorohexidine coefficient for Streptococcus mutans FA-1. The essentials:
as §1

For test [31], the system named is Streptococcus mutans. The experiment in a line: Chlorohexidine coefficient for Streptococcus mutans GR-5. The method in brief:
as §1

Test [32] relates to Streptococcus mutans. The experiment in a line: Chlorohexidine coefficient for Streptococcus mutans IB1600. The method in brief: as §1
Test [33] deals with Streptococcus mutans. The experiment in a line: Chlorohexidine coefficient for Streptococcus mutans OMZ-61. The essentials: as §1
In test [34] the test system is Streptococcus mutans. The experiment in a line: Plaque bactericidal index against Streptococcus mutans FA-1. The method in brief: as §1
Test [35] relates to Streptococcus mutans. The experiment in a line: Plaque bactericidal index against Streptococcus mutans GR-5. The method in brief: as §1
Test [36] deals with Streptococcus mutans. The experiment in a line: Plaque bactericidal index against Streptococcus mutans IB1600. The essentials: as §1
The subject of test [37] is Streptococcus mutans. The experiment in a line: Plaque bactericidal index against Streptococcus mutans OMZ-61. The essentials:
as §2

In test [38] the test system is Actinomyces naeslundii. The experiment in a line: Plaque bactericidal index against Actinomyces naeslundii N/3. The method in brief: as §1

Converted amounts (≈) assume the structure as drawn.

Turning to `CCCCCCCCCCCCN=c1ccn(Cc2ccccc2)cc1.Cl`, the CC in the test with Actinomyces viscosus [1] worked out at 1.9; with Streptococcus sobrinus [5] it was 1.7. The figures for the PBI with Actinomyces viscosus [2] and with Streptococcus sobrinus [4] were 10.3 and 15.4, respectively. Besides, in the test with Streptococcus sobrinus [3], the MBC was 1290 µM.
On the same counts, the results for `Br.CCCCCCCCN=c1ccn(CCCCCC)cc1` are 1.4, 2.4, 13.5, 10.8 and 1350 µM.
On the same counts, the results for `CCCCCCCCCN=c1ccn(CCCCCCCCC)cc1.Cl` are 4, 2.5, 5.2, 10.4 and 2610 µM.
Turning to `CCCCCCCCCn1ccc(=NCCCCCCCC)cc1.Cl`, the CC turned out to be 1.4 in the test on Actinomyces viscosus [1] and 1.9 in the test with Streptococcus sobrinus [5]. In addition, the PBI in the test on Actinomyces viscosus [2] and with Streptococcus sobrinus [4] was 13.3 each time. This compound registered an MBC against Streptococcus sobrinus [3] of 1350 µM.
Regarding `CCCCCCCCN=c1ccn(Cc2ccccc2)cc1.Cl`, the CC in the test with Actinomyces viscosus [1] stood at 1.6; in the test with Streptococcus sobrinus [5], 1.1. The PBI with Actinomyces viscosus [2] was 12; in the test on Streptococcus sobrinus [4], 24. Besides, the MBC against Streptococcus sobrinus [3] was 1500 µM.
Consider `N=C(NCCCCCCNC(=N)NC(=N)Nc1ccc(Cl)cc1)NC(=N)Nc1ccc(Cl)cc1` [CHLORHEXIDINE], for which the PBI in the test on Actinomyces viscosus [2] is 19.2; in the test on Streptococcus sobrinus [4], 25.6. Besides, the MBC in the test with Streptococcus sobrinus [3] is 3200 µM (≈ 1620 µg/mL).
Consider `Br.CCCCCCCCCN=c1ccn(CCCCCCCC)cc1`, for which the values for the CC in the test with Actinomyces viscosus [1] and in the test on Streptococcus sobrinus [5] were 1.9 and 2.6, respectively. The PBI with Actinomyces viscosus [2] and in the test with Streptococcus sobrinus [4] was 9.7 throughout. This compound also gave an MBC with Streptococcus sobrinus [3] of 1210 µM.
Consider `CCCCCCCCN=c1ccn(CCCCCCCC)cc1.Cl` [PIRTENIDINE HYDROCHLORIDE], for which the CC with Actinomyces viscosus [6] amounted to 4.6; in the test with Actinomyces viscosus [1], 6.9; in the test on Actinomyces viscosus [7] it was 13.7; in the test with Actinomyces viscosus [8] it was 13.7; with Actinomyces naeslundii [12], 6.9; in the test on Actinomyces naeslundii [13] it was 13.7. For the same compound, the CC with Actinomyces naeslundii [14] amounted to 13.7; in the test on Actinomyces naeslundii [15], 13.7; with Streptococcus sanguinis [19] it was 6.4; in the test on Streptococcus mitis [20] it was 1.6; in the test with Streptococcus mitis [21] it was 6.4; with Streptococcus sanguinis [24] it was 3.2. For the same compound, the CC with Streptococcus sobrinus [27] is 9.1; in the test with Streptococcus mutans [30], 18.3; in the test on Streptococcus mutans [31], 18.3; with Streptococcus mutans [32], 18.3; with Streptococcus mutans [33], 18.3; with Streptococcus sobrinus [5] it was 9.1. In addition, the PBI was determined as 4.2 with Actinomyces viscosus [9]; 2.8 in the test on Actinomyces viscosus [10]; 2.8 in the test on Actinomyces viscosus [2]; 1.4 in the test with Actinomyces viscosus [11]; 2.8 in the test on Actinomyces naeslundii [16]; 1.4 with Actinomyces naeslundii [17]. Further, the PBI in the test on Actinomyces naeslundii [18] is 1.4; in the test on Streptococcus mitis [22] it was 20; in the test on Streptococcus mitis [23], 5; with Streptococcus sanguinis [25], 5; with Streptococcus sanguinis [26] it was 10; with Streptococcus sobrinus [28], 2.8. The PBI in the test with Streptococcus sobrinus [29] turned out to be 2.8; in the test with Streptococcus mutans [34], 1.4; in the test on Streptococcus mutans [35] it was 1.4; with Streptococcus mutans [36], 1.4; in the test with Streptococcus mutans [37] it was 1.4; with Streptococcus sobrinus [4], 2.8. This compound also gave a PBI in the test on Actinomyces naeslundii [38] of 1.4. In the test on Streptococcus sobrinus [3], this compound yielded an MBC of 280 µM.
With `Br.CCCCCCCCN=c1ccn(CCCCCCC)cc1`, the results for the CC in the test on Actinomyces viscosus [1] and in the test on Streptococcus sobrinus [5] were 2.5 and 3.3, respectively. Moreover, the PBI with Actinomyces viscosus [2] and with Streptococcus sobrinus [4] was 7.8 throughout. The compound also gave an MBC in the test on Streptococcus sobrinus [3] of 1300 µM.
Consider `Br.CCCCCCCN=c1ccn(CCCCCCC)cc1`, for which the CC with Actinomyces viscosus [1] turned out to be 4; with Streptococcus sobrinus [5] it was 3.2. Moreover, the PBI is 5.4 with Actinomyces viscosus [2] and 8 in the test with Streptococcus sobrinus [4]. In addition, in the test with Streptococcus sobrinus [3], the minimal bactericidal concentration (MBC) came to 1350 µM.
On the same counts, the results for `CCCCCCCCCN=c1ccn(CCCCCC)cc1.Cl` are 6.6, 8.8, 2.9, 2.9 and 290 µM.
As for `CCCCCCCN=c1ccn(CCCCCC)cc1.Cl`, the CC in the test on Actinomyces viscosus [1] was 3; in the test with Streptococcus sobrinus [5] it was 2. The results for the PBI in the test on Actinomyces viscosus [2] and in the test on Streptococcus sobrinus [4] were 6.4 and 12.8, respectively. Further, the MBC in the test with Streptococcus sobrinus [3] turned out to be 1600 µM.
On the same counts, the results for `CCCCCCCCCn1ccc(=NCCCCCCC)cc1.Cl` are 1.7, 3, 11.3, 8.5 and 1410 µM.
The corresponding values for `Br.CCCCC(CC)CN=c1ccn(CC(CC)CCCC)cc1` (stereo unspecified) are 1, 1.3, 20, 20 and 1250 µM.
